How the values were obtained:
[1] = Displacement of [125I]-Ang-2 from AT2 receptor in porcine myometrial membranes after 1.5 hrs; format: cell membranes, Sus scrofa
Procedure, shortened: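 Membranes were made from porcine uteri (myometrium). AT1 binding was blocked by adding losartan. [125I]Ang II binding ran in 50 mM Tris-HCl pH 7.4 with 100 mM NaCl, 10 mM MgCl2, 1 mM EDTA, 0.025% bacitracin and 0.2% BSA, at 25 °C for 1.5 h. Bound ligand was caught on GF/C filters, washed with cold Tris and gamma-counted. IC50 was the concentration displacing 50% of specific binding. Run in triplicate.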

[2] = Displacement of [125I]-Ang-2 from AT1 receptor in rat liver membranes after 1.5 hrs; format: cell membranes, Membrane
[3] = target: T1, Type-2 angiotensin II receptor (Homo sapiens, UniProt P50052); test: Binding affinity to AT2 receptor (unknown origin)
T1 sequence (P50052 whole entry): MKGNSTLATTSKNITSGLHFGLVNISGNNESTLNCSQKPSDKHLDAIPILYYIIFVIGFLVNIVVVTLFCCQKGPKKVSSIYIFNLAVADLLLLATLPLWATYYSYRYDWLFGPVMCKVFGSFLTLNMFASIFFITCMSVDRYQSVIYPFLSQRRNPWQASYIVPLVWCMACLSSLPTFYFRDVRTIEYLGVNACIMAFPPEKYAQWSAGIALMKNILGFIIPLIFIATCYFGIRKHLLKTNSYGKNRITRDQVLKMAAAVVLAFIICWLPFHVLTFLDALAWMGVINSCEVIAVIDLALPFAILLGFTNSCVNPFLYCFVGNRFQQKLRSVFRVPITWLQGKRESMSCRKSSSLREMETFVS

[4] = target: T2, Type-1 angiotensin II receptor (Homo sapiens, UniProt P30556); test: Binding affinity to AT1 receptor (unknown origin)
T2 sequence (P30556 whole entry): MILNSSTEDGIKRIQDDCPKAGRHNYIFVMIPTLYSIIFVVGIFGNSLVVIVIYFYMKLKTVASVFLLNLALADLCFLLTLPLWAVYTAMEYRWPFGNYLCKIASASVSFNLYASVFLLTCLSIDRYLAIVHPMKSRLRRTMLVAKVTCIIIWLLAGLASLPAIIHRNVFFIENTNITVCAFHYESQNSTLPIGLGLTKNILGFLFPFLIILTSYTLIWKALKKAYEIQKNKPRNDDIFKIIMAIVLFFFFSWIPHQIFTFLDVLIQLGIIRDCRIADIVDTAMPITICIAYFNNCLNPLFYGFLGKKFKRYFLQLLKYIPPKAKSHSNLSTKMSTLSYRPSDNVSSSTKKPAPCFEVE

[5] = tested on: Rattus norvegicus; test: Toxicity in renal spontaneously hypertensive rat model assessed as reduction of heart rate at 20 mg/kg, po measured at 8 hrs by tail-cuff method relative to control; format: organism-based; design: dose 20 mg/kg, route oral; conditions: in vivo
Procedure, shortened: (§1)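 Spontaneously hypertensive rats were dosed orally with the test agent at 20 mg/kg, with a saline-dosed control group. SAP, DAP, MAP and heart rate were recorded before dosing and at 1, 2, 4, 6 and 8 h after. Change was taken as the post-dose value minus the pre-dose value. Significance was judged against the control at p < 0.1 and p < 0.05.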

[6] = tested on: Rattus norvegicus; test: Toxicity in renal spontaneously hypertensive rat model assessed as reduction of heart rate at 20 mg/kg, po measured at 6 hrs by tail-cuff method relative to control; format: organism-based; design: dose 20 mg/kg, route oral; conditions: in vivo; procedure, shortened: as §1
[7] = tested on: Rattus norvegicus; test: Toxicity in renal spontaneously hypertensive rat model assessed as reduction of heart rate at 20 mg/kg, po measured at 4 hrs by tail-cuff method relative to control; format: organism-based; design: dose 20 mg/kg, route oral; conditions: in vivo; procedure, shortened: as §1
[8] = tested on: Rattus norvegicus; test: Toxicity in renal spontaneously hypertensive rat model assessed as reduction of heart rate at 20 mg/kg, po measured at 2 hrs by tail-cuff method relative to control; format: organism-based; design: dose 20 mg/kg, route oral; conditions: in vivo; procedure, shortened: as §1
[9] = tested on: Rattus norvegicus; test: Toxicity in renal spontaneously hypertensive rat model assessed as reduction of heart rate at 20 mg/kg, po measured at 1 hr by tail-cuff method relative to control; format: organism-based; design: dose 20 mg/kg, route oral; conditions: in vivo; procedure, shortened: as §1
[10] = tested on: Rattus norvegicus; test: Antihypertensive activity in renal spontaneously hypertensive rat model assessed as reduction of mean arterial pressure at 20 mg/kg, po measured at 6 hrs by tail-cuff method relative to control; format: functional, Artery; procedure, shortened: as §1
[11] = tested on: Rattus norvegicus; test: Antihypertensive activity in renal spontaneously hypertensive rat model assessed as reduction of mean arterial pressure at 20 mg/kg, po measured at 4 hrs by tail-cuff method relative to control; format: functional, Artery; procedure, shortened: as §1
[12] = tested on: Rattus norvegicus; test: Antihypertensive activity in renal spontaneously hypertensive rat model assessed as reduction of mean arterial pressure at 20 mg/kg, po measured at 1 hr by tail-cuff method relative to control; format: functional, Artery; procedure, shortened: as §1
[13] = tested on: Rattus norvegicus; test: Antihypertensive activity in renal spontaneously hypertensive rat model assessed as reduction of diastolic arterial pressure at 20 mg/kg, po measured at 8 hrs by tail-cuff method relative to control; format: functional, Artery; procedure, shortened: as §1
[14] = tested on: Rattus norvegicus; test: Antihypertensive activity in renal spontaneously hypertensive rat model assessed as reduction of diastolic arterial pressure at 20 mg/kg, po measured at 6 hrs by tail-cuff method relative to control; format: functional, Artery; procedure, shortened: as §1
[15] = tested on: Rattus norvegicus; test: Antihypertensive activity in renal spontaneously hypertensive rat model assessed as reduction of diastolic arterial pressure at 20 mg/kg, po measured at 4 hrs by tail-cuff method relative to control; format: functional, Artery; procedure, shortened: as §1
[16] = tested on: Rattus norvegicus; test: Antihypertensive activity in renal spontaneously hypertensive rat model assessed as reduction of diastolic arterial pressure at 20 mg/kg, po measured at 2 hrs by tail-cuff method relative to control; format: functional, Artery; procedure, shortened: as §1
[17] = tested on: Rattus norvegicus; test: Antihypertensive activity in renal spontaneously hypertensive rat model assessed as reduction of diastolic arterial pressure at 20 mg/kg, po measured at 1 hr by tail-cuff method relative to control; format: functional, Artery; procedure, shortened: as §1
[18] = tested on: Rattus norvegicus; test: Antihypertensive activity in renal spontaneously hypertensive rat model assessed as reduction of systolic arterial pressure at 20 mg/kg, po measured at 8 hrs by tail-cuff method relative to control; format: functional, Artery; procedure, shortened: as §1
[19] = tested on: Rattus norvegicus; test: Antihypertensive activity in renal spontaneously hypertensive rat model assessed as reduction of systolic arterial pressure at 20 mg/kg, po measured at 6 hrs by tail-cuff method relative to control; format: functional, Artery; procedure, shortened: as §1
[20] = tested on: Rattus norvegicus; test: Antihypertensive activity in renal spontaneously hypertensive rat model assessed as reduction of systolic arterial pressure at 20 mg/kg, po measured at 4 hrs by tail-cuff method relative to control; format: functional, Artery; procedure, shortened: as §1
[21] = tested on: Rattus norvegicus; test: Antihypertensive activity in renal spontaneously hypertensive rat model assessed as reduction of systolic arterial pressure at 20 mg/kg, po measured at 2 hrs by tail-cuff method relative to control; format: functional, Artery; procedure, shortened: as §1
[22] = tested on: Rattus norvegicus; test: Antihypertensive activity in renal spontaneously hypertensive rat model assessed as reduction of systolic arterial pressure at 20 mg/kg, po measured at 1 hr by tail-cuff method relative to control; format: functional, Artery; procedure, shortened: as §1
[23] = tested on: Rattus norvegicus; test: Antihypertensive activity in renal spontaneously hypertensive rat model assessed as reduction of mean arterial pressure at 20 mg/kg, po measured at 8 hrs by tail-cuff method relative to control; format: functional, Artery; procedure, shortened: as §1
[24] = tested on: Rattus norvegicus; test: Antihypertensive activity in renal spontaneously hypertensive rat model assessed as reduction of mean arterial pressure at 20 mg/kg, po measured at 2 hrs by tail-cuff method relative to control; format: functional, Artery; procedure, shortened: as §1

Row | IC50 [1] | IC50 [2] | SMILES | also measured
1 | 0.106 µM | > 10 µM | CCCCC(=O)NS(=O)(=O)c1ccc(C)cc1-c1ccc(Cn2cncn2)cc1 | –
2 | 0.064 µM | > 10 µM | CCOC(=O)NS(=O)(=O)c1ccc(C)cc1-c1ccc(Cn2cncn2)cc1 | –
3 | 0.289 µM | > 10 µM | Cc1ccc(S(=O)(=O)NC(=O)OC(C)(C)C)c(-c2ccc(Cn3cncn3)cc2)c1 | –
4 | 0.016 µM | > 10 µM | CCCCOC(=O)NS(=O)(=O)c1ccc(C)cc1-c1ccc(Cn2cncn2)cc1 | –
5 | > 10 µM | > 10 µM | Cc1ccc(S(=O)(=O)NC(=O)OCc2ccccc2)c(-c2ccc(Cn3cncn3)cc2)c1 | –
6 | 0.117 µM | > 10 µM | CCOC(=O)NS(=O)(=O)c1ccc(CN(CC)CC)cc1-c1ccc(Cn2cncn2)cc1 | –
7 | 0.01 µM | > 10 µM | CCCCOC(=O)NS(=O)(=O)c1ccc(CN(CC)CC)cc1-c1ccc(Cn2cncn2)cc1 | –
8 | > 10 µM | > 10 µM | CCN(CC)Cc1ccc(S(=O)(=O)NC(=O)OCc2ccccc2)c(-c2ccc(Cn3cncn3)cc2)c1 | –
9 | > 10 µM | > 10 µM | CCCCOC(=O)NS(=O)(=O)c1ccc(CC(C)C)cc1-c1ccc(N)cc1 | –
10 | > 10 µM | > 10 µM | CCCCOC(=O)NS(=O)(=O)c1ccc(CC(C)C)cc1-c1ccc(NC)cc1 | –
11 | > 10 µM | > 10 µM | CCCCOC(=O)NS(=O)(=O)c1ccc(CC(C)C)cc1-c1ccc(NCC)cc1 | –
12 | > 10 µM | > 10 µM | CCCCOC(=O)NS(=O)(=O)c1ccc(CC(C)C)cc1-c1ccc(NCCC)cc1 | –
13 | – | – | CCCCc1nn(C)c(=O)n1Cc1ccc(-n2cccc2-c2nnn[nH]2)cc1 | IC50 [3]: > 10 µM; IC50 [4]: 0.0025 µM
14 | 0.0004 µM | > 10 µM | CCCCOC(=O)NS(=O)(=O)c1sc(CC(C)C)cc1-c1ccc(Cn2ccnc2)cc1 [BULOXIBUTID] | –
15 | > 10 µM | 0.085 µM | CCCCc1nc(Cl)c(CO)n1Cc1ccc(-c2ccccc2-c2nnn[nH]2)cc1 [LOSARTAN] | Activity [5]: -13.2 bpm; Activity [6]: -14.05 bpm; Activity [7]: -10.57 bpm; Activity [8]: -7.1 bpm; Activity [9]: -2 bpm; Activity [10]: -19.12 mmHg; Activity [11]: -15.13 mmHg; Activity [12]: -3.05 mmHg; Activity [13]: -13.09 mmHg; Activity [14]: -17.58 mmHg; Activity [15]: -14.25 mmHg; Activity [16]: -8.96 mmHg; Activity [17]: -7.76 mmHg; Activity [18]: -14.02 mmHg; Activity [19]: -20.23 mmHg; Activity [20]: -15.55 mmHg; Activity [21]: -5.21 mmHg; Activity [22]: -2.8 mmHg; Activity [23]: -14.55 mmHg; Activity [24]: -7.33 mmHg

— ChEMBL document CHEMBL3091458, “Design, synthesis, and biological evaluation of 1,2,4-triazole bearing 5-substituted biphenyl-2-sulfonamide derivatives as potential antihypertensive candidates” (Bioorg Med Chem, 2013)
